NadD block = inhibitors of S. aureus NadD, primary screen, biochemical, colorimetric, uHTS; inhibition, % at 20 µM; AID 602399, 2012; Nicotinate-nucleotide adenylyltransferase NadD (Staphylococcus aureus N315); 0.78% of 360,000 active; purified NadD enzyme, colorimetric absorbance read-out; in the data active = inhibition above about 26%
STEP block = STEP phosphatase inhibitors, primary screen, biochemical, fluorescence intensity, uHTS; recombinant STEP, OMFP fluorogenic substrate; 0.25% of 360,000 active; inhibition, % at 20 µM; Tyrosine-protein phosphatase non-receptor type 5 (Homo sapiens), P54829;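 active = inhibition at 20 µM, scaled per plate between control wells, above about 37%, limit read from the data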
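Assay system: isolated STEP enzyme / Timing: 20 min at room temperature, dark / Doses: 20 µM, 1% DMSO / Technique: fluorescence intensity, excitation 480 nm, emission 540 nm / Reagent: fluorogenic phosphatase substrate OMFP at 25 µM final / Measure: percent inhibition scaled to no-enzyme and uninhibited-enzyme controls, plate-pattern corrected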
rCAG binder = binders of r(CAG) RNA repeats, primary screen, biochemical, fluorescence; inhibition, % at 3 µM; 1.3% of 370,000 active; r(CAG) RNA repeat, TO-PRO-1 dye displacement fluorescence; AID 651821, 2012;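 active = inhibition above the plate cutoff, the mean of all test compounds on that plate plus 3 SD, cut at about 35% in these data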;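 note: higher means more dye released from RNA so lower well fluorescence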
Scp-1 inhibitor = Scp-1 phosphatase inhibitors, primary screen, biochemical, colorimetric, uHTS; Carboxy-terminal domain RNA polymerase II polypeptide A small phosphatase 1 (Homo …; Recombinant Scp1, phosphopeptide, malachite green phosphate absorbance; inhibition, % at 20 µM; 0.88% of 340,000 active;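 active = inhibition above about 50% at 20 µM, limit read from the data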
Target sequence (Q9GZU7 76-261 limits assumed): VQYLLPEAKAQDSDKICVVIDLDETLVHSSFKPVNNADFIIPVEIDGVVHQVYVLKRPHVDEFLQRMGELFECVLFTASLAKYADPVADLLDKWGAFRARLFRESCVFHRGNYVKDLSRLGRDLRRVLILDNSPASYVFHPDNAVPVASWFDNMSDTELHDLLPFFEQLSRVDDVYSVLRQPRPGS
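Test system: SCP-1 phosphatase catalytic domain, residues 76-261 | Compound dosing: One concentration, 20 µM, with 1.0% DMSO | Schedule: 45 min room-temperature reaction, 5 min colour, 30 min stabiliser | Detection: Absorbance at 630 nm | Read-out basis: % inhibition of SCP-1 phosphate liberation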
LMPTP inh = LMPTP phosphatase inhibitors, primary screen, biochemical, fluorescence intensity, uHTS. Low molecular weight phosphotyrosine protein phosphatase (Homo sapiens), P24666. recombinant LMPTP-A, OMFP fluorogenic substrate. inhibition, % at 20 µM. 0.22% of 360,000 active. AID 651560, 2012;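 active = compounds that cut the enzyme signal by at least half of the control window in the single-dose screen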
Target sequence (P24666 whole entry, looked up): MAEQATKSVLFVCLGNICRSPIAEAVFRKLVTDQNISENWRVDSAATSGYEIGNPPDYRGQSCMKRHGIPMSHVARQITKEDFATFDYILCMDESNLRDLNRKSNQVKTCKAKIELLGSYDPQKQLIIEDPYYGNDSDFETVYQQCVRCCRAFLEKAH
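Assay system: LMPTP-A enzyme. Input: 0.625 nM LMPTP-A final. Probe or stimulus: 400 µM OMFP. Compound dosing: single 20 µM dose. Schedule: 50 min dark incubation at room temperature. Detection: fluorescence intensity of OMFP turnover product. Read-out: percent inhibition versus substrate-only and uninhibited controls. Benchmarks: no-enzyme low control, uninhibited high control.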
A number is an active result; i = inactive; nt = no result given. A selection: hits, their analogues and other compounds. The true share with any hit is near 2.6%.

SMILES | NadD block | STEP block | rCAG binder | Scp-1 inhibitor | LMPTP inh
C[C@@H]1CCCN1c1ccc2c(c1)O[C@H]1CCN(C1)S2(=O)=O | nt | nt | i | nt | nt
Cn1c(O)c(N=NC(=O)c2cc(-c3cccs3)nc3ccccc23)c2ccccc21 | 45 | i | i | i | i
CC(=O)Nc1ccc(S(=O)(=O)N2CCN(c3nc(NC4CCCC4)c4ccccc4n3)CC2)cc1 | i | i | i | i | 63.0
O=S(=O)(NCCN1CCOCC1)c1ccc(F)c(Cl)c1 | i | i | i | i | i
COc1ccc(CCNC(=O)c2ccc3nc(-c4ccco4)c(-c4ccco4)nc3c2)cc1OC | 46.7 | i | nt | 89.3 | 63.9
CN(C)c1cccc(/C=C2\CC3(OC(=O)c4cccc(F)c4)CCCN2C3)c1 (stereo not drawn) | nt | nt | i | nt | nt
Fc1cccc2sc(Nc3nnc(-c4ccccc4)o3)nc12 | i | i | i | 51 | i
Cc1ccc(NC(=O)C2CCCN2S(=O)(=O)c2ccc3c(c2)n(C)c(=O)c(=O)n3C)cc1 (stereo not drawn) | i | i | i | i | i
COC(=O)[C@]12C[C@H](CC(=O)NCCc3ccccc3OC)C(=O)N(Cc3cccc4ccccc34)C1=C[C@H](COCc1ccccc1)O[C@@H]2C | nt | nt | i | nt | nt
Cc1cc(-c2nn(-c3ccccc3)cc2/C=C2\SC(N)=NC2=O)ccc1OC(C)C | 35 | i | i | i | i
Cn1cc(C2(C)CCOc3ccccc32)c2ccccc21 (stereo not drawn) | nt | nt | i | nt | nt
Cc1c(NC(=O)c2ccccc2NC(=O)c2ccccc2)cccc1C(=O)O | i | i | i | i | i
Cc1ccc(NC(=O)CSc2nnc(-c3ccco3)c(-c3ccco3)n2)cc1 | i | i | 41 | 57 | i
Cc1ccc(NC(=O)c2ccc(Cn3cc(Cl)cn3)o2)c(C)c1 | i | i | i | nt | i
O=C(NN1C(=O)CSC1=S)C(=O)NN1C(=O)CSC1=S | i | i | i | 55 | i
Nn1c(SCC(=O)Nc2ccc(OCc3ccccc3)cc2)nnc1-c1cc(-c2ccc(Cl)cc2)n[nH]1 | nt | nt | i | nt | nt
COc1ccc(-c2cc(-c3ccco3)[nH]c(=O)c2C#N)cc1 | i | i | i | i | i
COC(=O)C1CN(Cc2ccccc2)CCS(=O)(=O)N1Cc1ccccc1 (stereo not drawn) | nt | nt | i | nt | nt
Cn1c2ccccc2c(=O)c2cc(C#Cc3ccccn3)ccc21 | i | i | i | 58.0 | i
Cc1ccccc1NC(=O)CSc1nnc(-c2ccco2)c(-c2ccco2)n1 | i | i | nt | 68 | i
COc1ccc(C(=O)OCCCN(C)C2CN(Cc3cn(Cc4cccc(F)c4)nn3)S(=O)(=O)C2)cc1OC (stereo not drawn) | nt | nt | i | nt | nt
COc1cc(OC)cc(-c2nnc(Nc3nc4c(F)cccc4s3)o2)c1 | i | i | i | i | i
COc1ccccc1Nc1nc(-c2sc(NC(=O)c3ccco3)nc2C)cs1 | i | i | i | i | i
CCN(CC)c1ccc2c(-c3ccc(S(=O)(=O)O)cc3S(=O)(=O)[O-])c3ccc(=[N+](CC)CC)cc-3oc2c1 | i | i | nt | 76.7 | i
O=C(CSc1nnc(-c2ccccn2)n1-c1ccc(Cl)cc1)Nc1ccc2c(c1)OCCO2 | nt | nt | i | nt | nt
SMILES | NadD block | STEP block | rCAG binder | Scp-1 inhibitor | LMPTP inh
CC(C)(C)OC(=O)NCc1ccccc1/C=C/S(=O)(=O)NCc1ccccc1 | nt | nt | i | nt | nt
N#Cc1c(C(F)(F)F)cc(-c2ccc(Cl)cc2)[nH]c1=O | i | i | 37 | i | i
C#CCNC(=O)C[C@H]1C[C@@]2(C(=O)OC)C(=C[C@H](C3CCCC3)O[C@@H]2C)N(Cc2cccc3ccccc23)C1=O | nt | nt | i | nt | nt
O=C1CC2c3cc(-c4cc5ccccc5o4)ccc3CCN2C(=O)CN1Cc1ccccc1 (stereo not drawn) | nt | nt | i | nt | nt
CCOc1ccc(N(CC(=O)Nc2c(C)n(C)n(-c3ccccc3)c2=O)S(=O)(=O)c2ccc(C(C)(C)C)cc2)cc1 | nt | nt | i | nt | nt
Cc1ccc2nc(N3C(=O)C(O)=C(C(=O)c4ccc(C)o4)C3c3ccco3)sc2c1 (stereo not drawn) | i | i | i | i | i
Cc1cc(C)nc(/N=c2/ssnc2Cl)c1 | i | i | i | i | 79
Oc1cccc2cc3cccc(O)c3c(O)c12 | 70.0 | i | nt | i | i
CCOC(=O)C1CCN(S(=O)(=O)c2ccc3c(c2)CC(=O)N3C)CC1 | i | i | i | 69.2 | i
O=C(Nc1ccc2nc(-c3ccco3)c(-c3ccco3)nc2c1)NC1CC1 | 27.6 | 54.2 | nt | 92.2 | 70.5
CCCCOCCCNC(=O)C[C@H]1C[C@@]2(C(=O)OC)C(=C[C@H](C3CCCC3)O[C@@H]2C)N(CCc2ccc(OC)c(OC)c2)C1=O | nt | nt | i | nt | nt
Cc1ccc(C(=O)N/C(=C\c2ccc(-c3cccc([N+](=O)[O-])c3)o2)C(=O)NC(C)(C)C)cc1 | i | i | i | i | i
CC[C@H]1OC(=O)[C@H](C)[C@@H](O[C@H]2C[C@@](C)(OC)[C@@H](O)[C@H](C)O2)[C@H](C)[C@@H](O[C@@H]2O[C@H](C)C[C@H](N(C)C)[C@H]2O)[C@](C)(O)C[C@@H](C)C(=O)[C@H](C)[C@@H](O)[C@]1(C)O | i | i | i | i | 74.9
COc1ccccc1NS(=O)(=O)c1cc(N/C(=N/S(=O)(=O)c2ccccc2)c2ccc(F)cc2)ccc1Cl | i | i | i | nt | i
Cc1cccc(NC(=O)CN2C(=O)N/C(=C/c3cc(C)n(C(C)C)c3C)C2=O)c1 | 34 | i | i | i | i
Cc1[nH]ccc2cc3nc4ccccc4c3cc12 | i | i | i | nt | 86.3
Cc1ccc(C2CCC3(CCC(=O)N3CCOC(=O)Nc3cccc(C#N)c3)CC2)cc1 (stereo not drawn) | nt | nt | i | nt | nt
CCn1cc(Cl)c(C(=O)N2N=C(c3ccc4ccccc4c3)CC2c2ccccc2O)n1 (stereo not drawn) | 35.0 | i | i | i | i
COc1ccc(Nc2nc(-c3ccc4c(c3)NC(=O)CO4)cs2)cc1 | i | i | i | i | 54.0
O=C(Nc1cccc(C(F)(F)F)c1)c1ccc2nc(-c3ccco3)c(-c3ccco3)nc2c1 | 64.6 | i | i | 84.2 | i
O=C(Nc1cccc(-c2csc(Nc3ccc(Cl)cc3)n2)c1)c1cc([N+](=O)[O-])cc(C(F)(F)F)c1 | 42 | i | i | i | i
Cc1cccc(C)c1NC(=O)CSc1nnc(-c2ccco2)c(-c2ccco2)n1 | 32 | 39 | nt | 77 | 57
COCCNS(=O)(=O)c1cc(-c2nn(C)c(=O)c3ccccc23)ccc1C | i | i | i | i | i
CCN1CCN(CCCN(Cc2ccco2)C(=S)Nc2ccc(C)c(Cl)c2)CC1 | i | i | i | i | i
